hDAT+cocaine – changed hDAT dopamine uptake under cocaine IC80, either direction, primary screen, cocaine antagonist project, cell-based, LLC-PK1 hDAT, [14C]-dopamine uptake, MLSMR; Sodium-dependent dopamine transporter (Homo sapiens), Q01959; LLC-PK1 hDAT cells, [14C]-dopamine uptake with cocaine IC80; actives deviate in either direction; B-score at 10 µM; hit rate 1.3% among 110,000;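 active means Z score or B-score, a plate-position-corrected score, falls beyond the plate's 99.7% confidence bounds, in either direction; inactive means both scores lie inside the 99.7% bounds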
BAP1 inh – inhibitors of BAP1 deubiquitinase, primary screen, biochemical, Ub-AMC fluorescence, kinetic; recombinant BAP1, Ub-AMC hydrolysis fluorescence kinetic; stronger effect = lower value; calls only at 20 µM; hit rate 0.48% among 72,000; AID 436, 2006;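 active means activity remaining at or below 50% of control, provided the compound also passes the data quality filters; inactive means the rest, including low values that fail the filters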
M1 agonist – M1 muscarinic receptor agonists, primary screen, CHO-M1 cells, Fluo-4 calcium, agonist mode | hit rate 3% among 64,000 | Muscarinic acetylcholine receptor M1 | Fluo-4 calcium fluorescence; stronger effect = higher value | AID 626, 2007 | B-score at 10 µM;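 active means fluorescence rise, raw or as B-score row- and column-corrected plate score, outside the 99.7% band of its plate's samples, either direction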
M1 antag – antagonists of rat M1 muscarinic receptor. B-score at 10 µM. CHO-M1 cells, Fluo-4 calcium, ACh EC80 antagonist mode; stronger effect = lower value. hit rate 3.4% among 64,000;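 active means calcium fluorescence response, raw or row-and-column corrected B-score, differing from the plate sample mean either way at a set confidence level, mostly lower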
Target sequence (P08482 whole entry, looked up): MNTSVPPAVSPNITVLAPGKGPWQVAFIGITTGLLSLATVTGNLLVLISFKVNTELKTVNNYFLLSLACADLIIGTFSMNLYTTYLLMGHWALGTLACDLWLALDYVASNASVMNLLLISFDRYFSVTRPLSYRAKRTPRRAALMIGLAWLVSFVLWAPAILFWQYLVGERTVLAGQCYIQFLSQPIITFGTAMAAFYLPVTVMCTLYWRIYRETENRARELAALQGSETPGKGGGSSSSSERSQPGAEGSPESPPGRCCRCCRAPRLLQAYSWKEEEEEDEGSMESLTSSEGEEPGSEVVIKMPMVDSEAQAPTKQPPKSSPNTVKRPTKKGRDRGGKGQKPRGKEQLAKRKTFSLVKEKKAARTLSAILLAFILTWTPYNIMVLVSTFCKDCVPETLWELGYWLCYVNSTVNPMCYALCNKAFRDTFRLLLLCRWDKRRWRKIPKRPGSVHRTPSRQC
D1 mod – D1 CRE-luciferase signal change, two-sided – cell-based, HEK293 D1, dopamine EC30, D1 allosteric modulator project, primary screen; D(1A) dopamine receptor (Homo sapiens), P21728; dopamine EC30 potentiation; actives deviate in either direction; B-score at 10 µM; hit rate 5.9% among 58,000;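 active means luminescence count or its row- and column-corrected plate score outside the 99.7% band of the plate's sample wells, on either side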
HEK293 NFkB inh – inhibitors of PMA/ionomycin-induced NF-kB reporter, primary screen, antigen receptor NF-kB inhibitor project, cell-based, HEK-293 luciferase reporter, luminescence; HEK-293 NF-kB luciferase reporter; inhibition, % at 3 µM; hit rate 0.21% among 62,000; AID 465, 2006;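 active means inhibition above the mean of all tested compounds plus 3 SD, cut at about 40% in these data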
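System: NF-kB luciferase reporter HEK-293 cells | Replication: Single test | Control set: DMSO vs reference inhibitor | Evaluation: % inhibition | Schedule: 1 h pretreatment, 16 h stimulation, 37 °C | Probe or stimulus: PMA with ionomycin | Compound dosing: One dose, 3 µM | Detection: Luciferase luminescence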
M1 antag confirm – rat M1 muscarinic receptor antagonists, confirmation, CHO cells, Fluo-4 calcium, duplicate. shares compounds with M1 antag. ACh EC80 antagonism; stronger effect = lower value. calcium response (max-min fluorescence) at 10 µM. hit rate 43% among 1,700;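 active means calcium response below the same-plate mean of wells given acetylcholine alone at its 80%-effect dose, minus 3 SD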
mGluR4 antag – human mGluR4 response to M1 antagonist hits, M1 allosteric modulator project, cell-based, antagonist mode, secondary assay 1. fluorescence response (max-min) at 10 µM. CHO-mGluR4 calcium flux, Fluo-4 fluorescence, glutamate EC80; stronger effect = lower value. AID 678, 2007. hit rate 0.9% among 1,700. shares compounds with M1 antag;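 active means fluorescence response below the plate's average for near-maximal glutamate wells, less 3 SD of those wells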;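 further: raw unnormalized fluorescence span taken in the window right after glutamate addition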
Of the large screens only hits and unclear results are named; the others gave an inactive call (follow-up assays come after a bar, where shown). Sampled rows, rich in hits. Any-hit rate of the full collection: about 7.2%.

COc1ccc(-c2nc3ccccc3o2)cc1NC(=O)c1ccc(C(C)C)cc1	none (no result: hDAT+cocaine, M1 agonist, M1 antag, D1 mod, HEK293 NFkB inh)
O=C(c1ccccc1)N1CCN(C2CC(=O)N(CCc3ccccc3)C2=O)CC1 (centres undefined)	none (no result: D1 mod)
Cc1cc(Nc2ccncc2)n2c(nc3ccccc32)c1C#N	none (no result: hDAT+cocaine, M1 agonist, M1 antag, D1 mod, HEK293 NFkB inh)
CC1(C)Cc2c(sc3c2C2=NCCN2C=N3)CO1	none (no result: HEK293 NFkB inh)
CCN(CC)CC(=O)N(C)c1c(N)n(C)c(=O)[nH]c1=O	none (no result: hDAT+cocaine, M1 agonist, M1 antag, D1 mod, HEK293 NFkB inh)
Cc1cc(N2CCN(C/C=C/c3ccccc3)CC2)n2ncnc2n1	M1 antag -1.6 | M1 antag confirm inactive | mGluR4 antag inactive
CCCN1C2CCCC1CC(NC(=O)c1ccccc1OCC)C2 (centres undefined)	M1 antag -3.8 | M1 antag confirm 461 | mGluR4 antag inactive
Cc1noc(NS(=O)(=O)c2ccc(NC(=O)c3ccoc3C)cc2)c1C	none
CCCSc1cccc(C#N)c1C#N	none (no result: hDAT+cocaine, M1 agonist, M1 antag, D1 mod, HEK293 NFkB inh)
CSC1=Nc2sc3c(c2C2=NCCN12)CC(C)(C)OC3	M1 antag -4.6 (no result: hDAT+cocaine, D1 mod, HEK293 NFkB inh) | M1 antag confirm inactive | mGluR4 antag inactive
COc1ccc(-c2noc(CCC(=O)Nc3ccc(C)c(C)c3)n2)cc1	M1 antag -3.2 | M1 antag confirm inactive | mGluR4 antag inactive
CCn1c(N)nc2ccccc21	M1 antag -2.5 | M1 antag confirm inactive | mGluR4 antag inactive
CCOc1ccc(-c2noc(CCC(=O)O)n2)cc1	M1 antag -0.87 (no result: D1 mod) | M1 antag confirm inactive | mGluR4 antag inactive
Cc1ccc(N2CCN(CCc3nc4cc(NS(C)(=O)=O)ccc4n3C)CC2)cc1	M1 antag -3.7 | M1 antag confirm 503 | mGluR4 antag inactive
COc1ccc(NC(=O)c2cnn3c(C(F)(F)F)cc(-c4ccc(OC)c(OC)c4)nc23)c(OC)c1	none (no result: hDAT+cocaine, M1 agonist, M1 antag, D1 mod, HEK293 NFkB inh)
O=C(COn1nnc2ccccc21)NCC1CCCCC1	M1 antag -3 | M1 antag confirm inactive | mGluR4 antag inactive
CCCN(CCC)CCCNC(=O)c1cc2cc3ccc(OC)cc3nc2o1	M1 antag -7 (not shown: BAP1 inh) | M1 antag confirm 437 | mGluR4 antag inactive
COc1ccc(N2CCN(C(CNC(=O)C3CCCCC3)c3cccnc3)CC2)cc1 (centres undefined)	M1 antag -2.9 | M1 antag confirm inactive | mGluR4 antag inactive
COCCCNC(=O)c1ccc(Cn2c(=O)[nH]c3ccccc3c2=O)cc1	none (no result: hDAT+cocaine)
CCCCC(c1nnnn1Cc1ccco1)N1CCN(c2nc3ccccc3s2)CC1 (centres undefined)	M1 antag -3.3 (not shown: BAP1 inh) | M1 antag confirm inactive | mGluR4 antag inactive
O=C(c1ccccc1N1C(=O)c2cccc3cccc(c23)C1=O)N1CCOCC1	none (no result: hDAT+cocaine, M1 agonist, M1 antag, D1 mod, HEK293 NFkB inh)
CCOc1ccc(-c2nc(=S)[nH][nH]2)cc1	M1 antag -5.2 | M1 antag confirm inactive | mGluR4 antag inactive
O=C(NCCC1=CCCCC1)C(Cc1ccc([N+](=O)[O-])cc1)N1C(=O)c2ccccc2C1=O (centres undefined)	none (no result: hDAT+cocaine, M1 agonist, M1 antag, D1 mod, HEK293 NFkB inh)
CCCCn1c(CN2CCN(C)CC2)nc2ccccc21	M1 antag -4 | M1 antag confirm 324 | mGluR4 antag inactive
COc1ccc(-c2noc(CCC(=O)NCC3CCN(Cc4cccc(C)c4)CC3)n2)cc1	M1 antag -3.6 | M1 antag confirm 399 | mGluR4 antag inactive
Cc1nc2c(o1)CCc1ccccc1C2N1CCN(C)CC1 (centres undefined)	M1 antag -15 (no result: D1 mod, HEK293 NFkB inh) | M1 antag confirm 20 | mGluR4 antag inactive
Oc1c(I)cc2oc3c(c2c1CNc1ccc(Br)cc1)CCCC3	none (no result: hDAT+cocaine, M1 agonist, M1 antag, D1 mod, HEK293 NFkB inh)
Cc1ccc(-n2ncc3c(NCC4CCCO4)ncnc32)c(C)c1 (centres undefined)	M1 antag -3.6 | M1 antag confirm inactive | mGluR4 antag inactive
CCCn1c(N)nc2ccccc21	none (no result: BAP1 inh, M1 agonist, M1 antag, D1 mod, HEK293 NFkB inh)
N#Cc1c(-n2cccc2/C=N/O)sc2c1CCCC2	M1 antag -7 | M1 antag confirm 248 | mGluR4 antag inactive
CN1CCN(c2ccc(Cl)cc2NS(=O)(=O)c2ccccc2Cl)CC1	M1 antag -3.6 | M1 antag confirm 345 | mGluR4 antag inactive
O=C(CCC(=O)OCCCC(F)(F)C(F)(F)F)Nc1ccccc1	none
Cn1c(CCN2CCCCC2)nc2cc(NC(=O)NC3CCCCC3)ccc21	M1 antag -4.7 | M1 antag confirm 263 | mGluR4 antag inactive
CCN(CC)c1ncnc2scc(C3COc4ccccc4O3)c12 (centres undefined)	none (no result: BAP1 inh, M1 agonist, M1 antag, D1 mod, HEK293 NFkB inh)
O=C(CN1CCN(Cc2ccccc2)CC1)N1CCCc2c1c(=O)oc1ccc(O)cc21	M1 antag -6.1 (no result: hDAT+cocaine) | M1 antag confirm 334 | mGluR4 antag inactive
CCCCn1c(SCC(=O)O)nc2ccccc21	none
N=c1n(CCN2CCOCC2)c2ccccc2n1CC(=O)c1ccco1	none (no result: hDAT+cocaine, M1 agonist, M1 antag, D1 mod, HEK293 NFkB inh)
COc1ccc(OC)c(S(=O)(=O)Nc2ccc(C)c(C)c2)c1	none (no result: BAP1 inh, M1 agonist, M1 antag, D1 mod, HEK293 NFkB inh)
COc1ccc(C2(CN(C(C)=O)C(C)=O)CCCC2)cc1OC	M1 antag -14 (no result: HEK293 NFkB inh) | M1 antag confirm inactive | mGluR4 antag inactive
CC(NC(=O)c1ccc(N(C)C)cc1)C(c1cccs1)N1CCN(C)CC1 (centres undefined)	M1 antag -3.9 | M1 antag confirm inactive | mGluR4 antag inactive
CC1=C(C(=O)OCCOc2ccccc2)C(c2ccccc2OC(C)C)C2=C(CCCC2=O)N1 (centres undefined)	none (no result: hDAT+cocaine, M1 agonist, M1 antag, D1 mod, HEK293 NFkB inh)

Compound activity as filed in PubChem BioAssay.
